Measurements from ChEMBL document CHEMBL3120122, “Highly potent HCV NS4B inhibitors with activity against multiple genotypes” (J Med Chem, 2014).

Legend:
[1] = Cytotoxicity against human HuH7 cells; type: cell-based, Huh-7
[2] = tested on: Hepatitis C virus; assay: Antiviral activity against HCV JFH-1 expressing NS4B infected in human HuH7 cells assessed as inhibition of viral RNA replication after 3 days by dual-glo luciferase reporter gene assay; type: functional, organism-based, Hepacivirus hominis; details: JFH-1, Huh-7, 72 h
[3] = Lipophilicity, log D of the compound at pH 7.4 by chromatographic analysis; type: physicochemical; details: buffer
[4] = tested on: Hepatitis C virus; assay: Antiviral activity against HCV Con1 expressing NS4B H94N mutant infected in human HuH7 cells assessed as inhibition of viral RNA replication after 3 days by dual-glo luciferase reporter gene assay; type: functional, organism-based, Hepacivirus hominis; details: isolate Con1, Huh-7, 72 h
Outline: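 Tested in the HCV genotype 1b replicon assay carrying the NS4B H94N substitution, alongside the matched 1a, 1b and 2a-JFH replicon screens.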

[5] = tested on: Hepatitis C virus; assay: Antiviral activity against HCV Con1 expressing wild type NS4B infected in human HuH7 cells assessed as inhibition of viral RNA replication after 3 days by dual-glo luciferase reporter gene assay; type: functional, organism-based, Hepacivirus hominis; details: isolate Con1, Huh-7, 72 h
Outline: (§1)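 Measured in HCV replicon assays, not infection, using genotype 1a, 1b and 2a (JFH) replicons; the read-out is inhibition of replicon replication.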

[6] = Selectivity ratio of EC50 for HCV JFH-1 expressing NS4B to EC50 for HCV Con1 expressing wild type NS4B; type: functional
[7] = tested on: Hepatitis C virus; assay: Selectivity ratio of EC50 for HCV Con1 expressing NS4B H94N mutant to EC50 for HCV Con1 expressing wild type NS4B; type: functional, Hepacivirus hominis, isolate Con1
[8] = Displacement of tritium labeled (R)-6-cyclopropyl-4-methyl-N-(morpholin-3-ylmethyl)-8-(trifluoromethyl)quinoline-2-carboxamide from recombinant HCV genotype 1b C-terminal His6-tagged NS4B expressed in baculovirus infected insect SF9 cells after overnight incubation by scintillation proximity assay; design: species or system Hepatitis C virus subtype 1b
[9] = tested on: Hepatitis C virus; assay: Antiviral activity against HCV H77 expressing wild type NS4B infected in human HuH7 cells assessed as inhibition of viral RNA replication after 3 days by dual-glo luciferase reporter gene assay; type: functional, organism-based, Hepacivirus hominis; details: genotype 1a H77, Huh-7, 72 h; outline: as §1
[10] = tested on: Hepatitis C virus; assay: Antiviral activity against HCV ED43 expressing NS4B infected in human HuH7 cells assessed as inhibition of viral RNA replication after 3 days by dual-glo luciferase reporter gene assay; type: functional, organism-based, Hepacivirus hominis; details: ED43, Huh-7, 72 h
[11] = Intrinsic clearance in rat liver microsomes at 3 uM after 1 hr in presence of NADPH and UDP-glucuronic acid; type: ADME; details: read-out: CLH (converted)
[12] = Clearance in iv dosed Sprague-Dawley rat administered as 30 mins infusion; type: ADME, organism-based; details: in vivo
[13] = Volume of distribution at steady state in iv dosed Sprague-Dawley rat administered as 30 mins infusion; type: ADME, organism-based; details: in vivo, read-out: Vdss
[14] = tested on: Hepatitis C virus; assay: Antiviral activity against HCV genotype 6a expressing NS4B infected in human HuH7 cells assessed as inhibition of viral RNA replication after 3 days by dual-glo luciferase reporter gene assay; type: functional, organism-based, Hepacivirus hominis; details: Huh-7, 72 h
[15] = tested on: Hepatitis C virus; assay: Antiviral activity against HCV S52 expressing NS4B infected in human HuH7 cells assessed as inhibition of viral RNA replication after 3 days by dual-glo luciferase reporter gene assay; type: functional, organism-based, Hepacivirus hominis; details: S52, Huh-7, 72 h
[16] = Half life in iv dosed Sprague-Dawley rat administered as 30 mins infusion; type: ADME, organism-based; details: in vivo
[17] = Oral bioavailability in Sprague-Dawley rat; type: ADME, organism-based; details: in vivo
[18] = tested on: Hepatitis C virus; assay: Antiviral activity against HCV Con1 expressing NS4B H94S mutant infected in human HuH7 cells assessed as inhibition of viral RNA replication after 3 days by dual-glo luciferase reporter gene assay; type: functional, organism-based, Hepacivirus hominis; details: isolate Con1, Huh-7, 72 h
[19] = Intrinsic clearance in human liver microsomes at 3 uM after 1 hr in presence of NADPH and UDP-glucuronic acid; type: ADME; details: read-out: CLH (converted)
[20] = tested on: Hepatitis C virus; assay: Antiviral activity against HCV genotype 2b expressing full length NS4B infected in human HuH7 cells assessed as inhibition of viral RNA replication after 3 days by dual-glo luciferase reporter gene assay; type: functional, organism-based, Hepacivirus hominis; details: Huh-7, 72 h

For `Cc1cc(-c2nnc(NC3CCCC3)o2)nc2c(C(C)(C)C)cc(NCC(F)(F)F)cc12`, the CC50 [1] was 15800 nM, the EC50 [2] was 525 nM and the chromatographic logD [3] was 4.6. It also gave an EC50 [4] of 5.2 nM and an EC50 [5] of 0.15 nM.
For `Cc1cc(-c2nnc(NCC3OCCO3)o2)nc2c(C(C)(C)C)cc(OCC(F)(F)F)cc12`, the Ratio EC50 [6] was 2720, the “Ratio EC50” value [7] was 42 and the CC50 [1] was 20400 nM. The EC50 [2] was 3580 nM, the chromatographic logD [3] was 3.9 and the EC50 [4] was 54 nM. For the same compound, the Kd [8] was 31 nM, the EC50 [5] was 1.3 nM and the EC50 [9] was 0.9 nM.
`Cc1cc(-c2nnc(NC3CCCC3)o2)nc2c(C(C)(C)C)cc(OCC(F)(F)F)cc12` gave an EC50 [2] of 3030 nM, a chromatographic logD [3] of 4.9 and an EC50 [4] of 35 nM. The EC50 [5] was 0.63 nM.
Work on `Cc1cc(-c2nnc(N[C@H]3CCC[C@@H](O)C3)o2)nc2c(C(C)(C)C)cc(NCC(F)(F)F)cc12` yielded an EC50 [2] of 201 nM.
`Cc1cc(-c2nnc(N[C@@H]3CCC[C@H](O)C3)o2)nc2c(C(C)(C)C)cc(NCC(F)(F)F)cc12` gave an EC50 [10] of 0.9 nM, a CLint scaled at 3 µM [11] of 0.24 L/h/kg and a Ratio EC50 [6] of 30. It also gave a clearance [12] of 0.65 L/h/kg, a Vd [13] of 2.4 L/kg and a CC50 [1] of 6250 nM. The EC50 [14] was 3.1 nM, the EC50 [15] was 3.7 nM and the EC50 [2] was 3 nM. It also gave a half-life [16] of 11 h, a bioavailability [17] of 88% and a chromatographic logD [3] of 3.6. It also gave an EC50 [4] of 0.6 nM, an EC50 [18] of 0.34 nM and a CLint scaled at 3 µM [19] of 0.22 L/h/kg. It also gave an EC50 [5] of 0.09 nM, an EC50 [9] of 0.08 nM and an EC50 [20] of 0.6 nM.
With `Cc1cc(-c2nnc(Nc3ccccc3)o2)nc2c(C(F)(F)F)cc(-c3ccccc3)cc12` the CLint scaled at 3 µM [11] was 0.7 L/h/kg, the clearance [12] was 1.05 L/h/kg and the Vd [13] was 1.8 L/kg. The CC50 [1] was 86400 nM, the EC50 [2] was over 20000 nM and the half-life [16] was 2.3 h. The chromatographic logD [3] was 5.6, the CLint scaled at 3 µM [19] was 0.46 L/h/kg and the EC50 [5] was 5.9 nM.
In the case of `Cc1cc(-c2nnc(N[C@@H]3CCC[C@H](O)C3)o2)nc2c(C(C)(C)C)cc(OCC(F)(F)F)cc12`, the EC50 [10] is reported as 1.5 nM, the Ratio EC50 [6] is reported as 300 and the CC50 [1] is reported as 20900 nM. The EC50 [15] was 30 nM, the EC50 [2] was 96 nM and the chromatographic logD [3] was 4. The EC50 [4] was 5.5 nM, the EC50 [5] was 0.32 nM and the EC50 [9] was 0.09 nM. The EC50 [20] was 0.9 nM.
`Cc1cc(-c2nnc(N[C@H]3C[C@H](O)C3)o2)nc2c(C(C)(C)C)cc(OCC(F)(F)F)cc12` showed a CC50 [1] of 25900 nM, an EC50 [2] of 5220 nM and an EC50 [4] of 714 nM. For the same compound, the EC50 [5] was 3.5 nM.
`Cc1cc(-c2nnc(NCC3OCCO3)o2)nc2c(C(F)(F)F)cc(OCC(F)(F)F)cc12` showed a CC50 [1] of 26600 nM, an EC50 [2] of 15600 nM and a chromatographic logD [3] of 3.6. It also gave an EC50 [4] of 206 nM and an EC50 [5] of 5 nM.
`COc1cc(C(F)(F)F)c2nc(-c3nnc(NCC4OCCO4)o3)cc(C)c2c1` showed a CC50 [1] of 50000 nM, a chromatographic logD [3] of 3.4 and an EC50 [4] of 719 nM. The EC50 [5] was 32 nM.
Compound `Cc1cc(-c2nnc(N[C@H]3C[C@](O)(C(F)F)C3)o2)nc2c(C(C)(C)C)cc(NCC(F)(F)F)cc12` has an EC50 [10] of 0.76 nM, a CLint scaled at 3 µM [11] of 0.22 L/h/kg and a Ratio EC50 [6] of 312. The clearance [12] was 0.87 L/h/kg, the Vd [13] was 5 L/kg and the CC50 [1] was 5440 nM. For the same compound, the EC50 [15] was 2.3 nM, the EC50 [2] was 25 nM and the half-life [16] was 5.2 h. It also gave a bioavailability [17] of 25%, a chromatographic logD [3] of 3.7 and an EC50 [4] of 0.74 nM. The EC50 [18] was 4.4 nM, the CLint scaled at 3 µM [19] was 0.2 L/h/kg and the EC50 [5] was 0.08 nM. It also gave an EC50 [9] of 0.05 nM and an EC50 [20] of 0.16 nM.
With `Cc1cc(-c2nnc(N[C@H]3C[C@](O)(C(F)F)C3)o2)nc2c(C(C)(C)C)cc(OCC(F)(F)F)cc12` the CC50 [1] was 6240 nM, the EC50 [2] was 684 nM and the chromatographic logD [3] was 4.1. The EC50 [4] was 3.4 nM and the EC50 [5] was 0.32 nM.
Work on `Cc1cc(-c2nnc(NCC3OCCO3)o2)nc2c(C(C)(C)C)cc(NCC(F)(F)F)cc12` yielded a CC50 [1] of 16000 nM, an EC50 [2] of 1100 nM and a chromatographic logD [3] of 3.6. It also gave an EC50 [4] of 4.3 nM and an EC50 [5] of 0.15 nM.
With `Cc1cc(-c2nnc(N[C@H]3C[C@@H](O)C3)o2)nc2c(C(C)(C)C)cc(OCC(F)(F)F)cc12` the CC50 [1] was 10800 nM, the EC50 [2] was 208 nM and the chromatographic logD [3] was 3.4. The EC50 [4] was 41 nM and the EC50 [5] was 1.3 nM.
